The values below come from article PMC6387783 (Chemistry & biodiversity, 2018).

For series [1], the system named is mice. Conditions: intravenous (tail-vein injection), ref [1]; cited from earlier work.
Series [2] has as its system MCF-7 cells. In kind it is cell-based, human. Conditions: peptide 2 μM with R18 1 μM vs peptide alone, HBSS, 10 min, 37 °C. The method in brief:
(§1)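 Cells are seeded in μ-slide wells at 20% confluency (HEK293 in poly-L-lysine-coated wells) and grown 24 h, then washed with HBSS (Ca/Mg). Test peptide at 2 μM in HBSS, alone or with R18 1 μM, 10 min, 37 °C, dark; negative control R18 only. Cells washed five times, then live spinning-disk confocal imaging at 37 °C (FAM ex 488 nm, em 525/50 nm). Single-cell intensities background-corrected and normalized to control mean; 30 cells/condition; Kruskal–Wallis test.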

Series [3] relates to HEK293 cells. In kind it is cell-based, human. Conditions: peptide 2 μM with R18 1 μM vs peptide alone, HBSS, 10 min, 37 °C. The method in brief: as §1

Take FAM-octaarginine amide [compound 1]: the toxicity entry in series [1] is recorded as “highly toxic”. Further, the “effect of membrane dye R18 on peptide permeation” value in series [2] and in series [3] was “significantly intensified permeation” each time.
